According to ChEMBL document CHEMBL2040721, “Potent direct inhibitors of factor Xa based on the tetrahydroisoquinoline scaffold” (Eur J Med Chem, 2012):

Legend:
Coagulation factor X = Coagulation factor X (Homo sapiens, UniProt P00742); assay: Inhibition of human factor 10a using chromogenic spectrozyme F10a as substrate after 10 mins by spectrophotometry
How it was run: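 Human plasma FXa pre-incubated 10 min at 37 °C with inhibitor (twelve concentrations, 0.015–500 μM in well) in pH 7.4 buffer, then Spectrozyme FXa added. Initial rate of A405 rise gives residual activity relative to no-inhibitor control. Duplicate or triplicate; logistic fit gives IC50, efficacy and Hill slope. Organic solvent held constant, <2.5% v/v.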

Plasma [1] = assay: Anticoagulant activity in human plasma assessed as concentration required to double the activated […] time incubated for 4 mins prior to CaCl2-challenge by fibrometry; format: functional
Plasma [2] = assay: Anticoagulant activity in human plasma assessed as concentration required to double the prothrombin time incubated for 30 s prior to thromboplastin addition by fibrometry
Prothrombin = Prothrombin (Homo sapiens, UniProt P00734); assay: Inhibition of human factor 2a using chromogenic spectrozyme TH as substrate after 10 mins by spectrophotometry
Coagulation factor VII = molecular target: T1, Coagulation factor VII (Homo sapiens, UniProt P08709); assay: Inhibition of human factor 7a using chromogenic spectrozyme 7a as substrate after 10 mins by spectrophotometry
T1 sequence (P08709 whole entry): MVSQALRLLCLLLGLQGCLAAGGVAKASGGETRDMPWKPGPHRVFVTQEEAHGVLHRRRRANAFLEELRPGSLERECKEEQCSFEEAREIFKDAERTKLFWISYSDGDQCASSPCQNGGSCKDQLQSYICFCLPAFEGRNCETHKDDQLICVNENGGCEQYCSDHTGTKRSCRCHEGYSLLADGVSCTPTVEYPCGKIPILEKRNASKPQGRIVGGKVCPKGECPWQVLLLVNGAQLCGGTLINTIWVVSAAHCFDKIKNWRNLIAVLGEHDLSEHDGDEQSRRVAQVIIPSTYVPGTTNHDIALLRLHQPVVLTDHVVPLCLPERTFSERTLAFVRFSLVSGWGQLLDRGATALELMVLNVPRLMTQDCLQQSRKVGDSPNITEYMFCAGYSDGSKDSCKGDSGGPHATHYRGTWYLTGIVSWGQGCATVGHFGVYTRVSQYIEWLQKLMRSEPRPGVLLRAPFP

Coagulation factor IX = Coagulation factor IX (Homo sapiens, UniProt P00740); assay: Inhibition of human factor 9a using chromogenic spectrozyme 9a as substrate after 10 mins by spectrophotometry
Coagulation factor XI = Coagulation factor XI (Homo sapiens, UniProt P03951); assay: Inhibition of human factor 11a using chromogenic S2366 as substrate after 10 mins by spectrophotometry
Coagulation factor XII = molecular target: T2, Coagulation factor XII (Homo sapiens, UniProt P00748); assay: Inhibition of factor 12a using chromogenic spectrozyme 12a as substrate after 10 mins by spectrophotometry
T2 sequence (P00748 whole entry): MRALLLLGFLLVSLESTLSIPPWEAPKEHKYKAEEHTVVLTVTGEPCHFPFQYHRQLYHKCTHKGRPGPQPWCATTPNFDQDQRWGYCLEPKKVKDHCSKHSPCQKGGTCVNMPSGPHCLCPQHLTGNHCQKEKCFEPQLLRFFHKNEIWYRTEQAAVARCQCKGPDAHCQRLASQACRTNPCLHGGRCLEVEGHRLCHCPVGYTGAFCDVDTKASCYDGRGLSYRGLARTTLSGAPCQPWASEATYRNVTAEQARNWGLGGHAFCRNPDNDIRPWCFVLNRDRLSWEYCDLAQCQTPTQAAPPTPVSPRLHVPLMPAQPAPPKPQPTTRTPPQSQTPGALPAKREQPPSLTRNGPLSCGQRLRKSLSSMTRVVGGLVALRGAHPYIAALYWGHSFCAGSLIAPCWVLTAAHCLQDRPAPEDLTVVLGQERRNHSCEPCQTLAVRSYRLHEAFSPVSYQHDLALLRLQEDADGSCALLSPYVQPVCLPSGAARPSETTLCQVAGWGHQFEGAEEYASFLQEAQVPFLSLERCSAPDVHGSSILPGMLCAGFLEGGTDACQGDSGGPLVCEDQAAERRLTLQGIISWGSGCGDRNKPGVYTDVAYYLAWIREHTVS

[3] = Inhibition of bovine trypsin using chromogenic S2222 as substrate after 10 mins by spectrophotometry; design: species or system Bos taurus
Chymotrypsinogen A = Chymotrypsinogen A (Bos taurus, UniProt P00766); assay: Inhibition of bovine alpha-chymotrypsin using chromogenic spectrozyme CTY as substrate after 10 mins by spectrophotometry
Homo sapiens [4] = species on record: Homo sapiens; assay: Selectivity index ratio of IC50 for human factor 2a to IC50 for human factor 10a
Homo sapiens [5] = species on record: Homo sapiens; assay: Selectivity index ratio of IC50 for human factor 7a to IC50 for human factor 10a
Homo sapiens [6] = species on record: Homo sapiens; assay: Selectivity index ratio of IC50 for human factor 9a to IC50 for human factor 10a
Homo sapiens [7] = species on record: Homo sapiens; assay: Selectivity index ratio of IC50 for human factor 11a to IC50 for human factor 10a
Homo sapiens [8] = species on record: Homo sapiens; assay: Selectivity index ratio of IC50 for factor 12a to IC50 for human factor 10a
[9] = Selectivity index ratio of IC50 for bovine trypsin to IC50 for human factor10a
[10] = Selectivity index ratio of IC50 for bovine alpha-chymotrypsin to IC50 for human factor10a

Chain of Coagulation factor X (P00742 41-179 limits assumed): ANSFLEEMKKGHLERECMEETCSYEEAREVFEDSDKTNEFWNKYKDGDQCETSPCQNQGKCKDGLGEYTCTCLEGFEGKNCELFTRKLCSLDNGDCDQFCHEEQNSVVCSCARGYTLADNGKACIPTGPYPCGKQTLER
Chain of Coagulation factor X (P00742 235-488 limits assumed): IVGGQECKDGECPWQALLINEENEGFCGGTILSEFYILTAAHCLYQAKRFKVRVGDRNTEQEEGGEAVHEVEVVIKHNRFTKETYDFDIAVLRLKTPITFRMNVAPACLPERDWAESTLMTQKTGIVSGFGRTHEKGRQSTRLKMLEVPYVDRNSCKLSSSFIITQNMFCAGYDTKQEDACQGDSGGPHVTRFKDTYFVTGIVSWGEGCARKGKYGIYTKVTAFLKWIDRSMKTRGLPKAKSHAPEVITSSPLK
Chain of Coagulation factor IX (P00740 47-191 limits assumed): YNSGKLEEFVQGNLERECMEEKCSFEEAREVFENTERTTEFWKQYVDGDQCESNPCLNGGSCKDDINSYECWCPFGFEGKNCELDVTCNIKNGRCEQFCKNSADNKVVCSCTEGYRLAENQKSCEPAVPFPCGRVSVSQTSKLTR
Chain of Coagulation factor IX (P00740 227-461 limits assumed): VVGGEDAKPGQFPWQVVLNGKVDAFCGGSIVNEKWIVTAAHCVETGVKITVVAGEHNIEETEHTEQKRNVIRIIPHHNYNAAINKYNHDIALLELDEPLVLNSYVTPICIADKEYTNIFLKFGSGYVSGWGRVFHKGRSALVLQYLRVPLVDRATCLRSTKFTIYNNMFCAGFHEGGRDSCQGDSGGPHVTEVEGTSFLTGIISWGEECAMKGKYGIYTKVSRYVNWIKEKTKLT
Chain of Coagulation factor XI (P03951 19-387 limits assumed): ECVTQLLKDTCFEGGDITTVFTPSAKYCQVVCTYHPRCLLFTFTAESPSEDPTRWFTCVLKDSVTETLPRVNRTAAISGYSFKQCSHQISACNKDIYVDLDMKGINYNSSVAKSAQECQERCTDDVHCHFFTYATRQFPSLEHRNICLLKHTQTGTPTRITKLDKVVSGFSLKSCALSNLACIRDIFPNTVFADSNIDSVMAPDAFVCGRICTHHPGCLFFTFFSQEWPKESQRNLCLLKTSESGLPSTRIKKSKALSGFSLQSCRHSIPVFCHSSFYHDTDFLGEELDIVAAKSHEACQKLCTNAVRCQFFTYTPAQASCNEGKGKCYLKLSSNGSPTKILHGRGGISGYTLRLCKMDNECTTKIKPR
Chain of Coagulation factor XI (P03951 388-625 limits assumed): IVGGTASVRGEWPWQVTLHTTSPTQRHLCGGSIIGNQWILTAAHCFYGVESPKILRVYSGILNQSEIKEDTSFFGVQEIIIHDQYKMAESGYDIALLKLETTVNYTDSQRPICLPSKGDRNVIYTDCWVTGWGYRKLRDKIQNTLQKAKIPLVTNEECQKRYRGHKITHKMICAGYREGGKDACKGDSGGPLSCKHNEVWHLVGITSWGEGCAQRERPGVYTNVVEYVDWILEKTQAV

Row | SMILES | IC50 (Coagulation factor X) | other results
1 | Cc1ccc(CC(=O)N2Cc3ccccc3C[C@H]2C(=O)N(C)c2ccc(N3CCCCC3=O)cc2)cc1 | 14 µM | –
2 | O=C(Nc1ccc(N2CCOCC2=O)cc1)[C@@H]1Cc2ccccc2CN1C(=O)c1ccc(CCl)cc1 | 2.9 µM | 2aPTT (Plasma [1]): 614 µM; 2PT (Plasma [2]): 645 µM
3 | CN(C(=O)[C@@H]1Cc2ccccc2CN1C(=O)c1cc(-c2ccc(Br)cc2)cs1)c1ccc(N2CCOCC2=O)cc1 | > 500 µM | –
4 | CN(C(=O)[C@@H]1Cc2ccccc2CN1C(=O)Cc1ccc(Cl)c(Cl)c1)c1ccc(N2CCCCC2=O)cc1 | 18 µM | –
5 | CN(C(=O)[C@H]1CCCN(C(=O)Cc2ccc(Cl)cc2)C1)c1ccc(N2CCCCC2=O)cc1 | 371 µM | –
6 | O=C(Nc1ccc(N2CCOCC2=O)cc1)[C@@H]1CC=CCN1C(=O)Cc1ccc(Cl)cc1 | 9 µM | 2aPTT (Plasma [1]): 810 µM; 2PT (Plasma [2]): 952 µM
7 | CN(C(=O)[C@@H]1Cc2ccccc2CN1C(=O)Cc1ccc(C(F)(F)F)cc1)c1ccc(N2CCCCC2=O)cc1 | 335 µM | –
8 | O=C(Nc1ccc(N2CCOCC2=O)cc1)[C@@H]1Cc2ccccc2CN1C(=O)OCc1ccccc1 | 6 µM | 2PT (Plasma [2]): 1387 µM
9 | Cc1c(C(=O)N2Cc3ccccc3C[C@H]2C(=O)Nc2ccc(N3CCOCC3=O)cc2)sc2ccc(Cl)cc12 | 5.4 µM | 2PT (Plasma [2]): 2160 µM
10 | CC(C)N(C(=O)[C@@H]1Cc2ccccc2CN1C(=O)OCc1ccccc1)c1ccc(N2CCCCC2=O)cc1 | 19 µM | –
11 | CCN(C(=O)[C@@H]1Cc2ccccc2CN1C(=O)OCc1ccccc1)c1ccc(N2CCCCC2=O)cc1 | 20 µM | –
12 | COc1ccc(CCC(=O)N2Cc3ccccc3C[C@H]2C(=O)N(C)c2ccc(N3CCOCC3=O)cc2)cc1 | 190 µM | –
13 | CN(C(=O)[C@@H]1Cc2ccccc2CN1C(=O)c1ccc(Cl)s1)c1ccc(N2CCCCC2=O)cc1 | 56 µM | –
14 | CN(C(=O)[C@@H]1Cc2ccccc2CN1C(=O)Cc1ccc([N+](=O)[O-])cc1)c1ccc(N2CCCCC2=O)cc1 | 85 µM | –
15 | CN(C(=O)[C@@H]1CCCCN1C(=O)c1ccc(Cl)s1)c1ccc(N2CCCCC2=O)cc1 | 358 µM | –
16 | CN(C(=O)[C@@H]1Cc2ccccc2CN1C(=O)Cc1ccc(Cl)cc1Cl)c1ccc(N2CCCCC2=O)cc1 | 1.3 µM | 2aPTT (Plasma [1]): 260 µM; 2PT (Plasma [2]): 219 µM
17 | COc1ccc(C(=O)N2Cc3ccccc3C[C@H]2C(=O)N(C)c2ccc(N3CCCCC3=O)cc2)cc1 | 19 µM | –
18 | O=C(Nc1ccc(N2CCCCC2)cc1)[C@@H]1Cc2ccccc2CN1C(=O)OCc1ccccc1 | > 500 µM | –
19 | CN(C(=O)[C@@H]1Cc2ccccc2CN1C(=O)OC(C)(C)C)c1ccc(N2CCCCC2=O)cc1 | 221 µM | –
20 | O=C(Nc1ccc(Cl)cc1)[C@@H]1Cc2ccccc2CN1C(=O)OCc1ccccc1 | > 500 µM | –
21 | CN(C(=O)[C@@H]1Cc2ccccc2CN1C(=O)c1ccc(Cl)s1)c1ccc(N2CCOCC2=O)cc1 | 36 µM | –
22 | O=C(Nc1ccc(N2CCOCC2=O)cc1)[C@H]1CCCCN1C(=O)Cc1ccc(Cl)cc1 | 23 µM | –
23 | CN(C(=O)[C@H]1CCCCN1C(=O)c1ccc(Cl)s1)c1ccc(N2CCCCC2=O)cc1 | 99 µM | –
24 | CN(C(=O)[C@H]1Cc2ccccc2CN1C(=O)Cc1ccc(C(F)(F)F)cc1)c1ccc(N2CCCCC2=O)cc1 | 311 µM | –

Row | SMILES | IC50 (Coagulation factor X) | other results
25 | Cc1ccc(C(=O)N2Cc3ccccc3C[C@H]2C(=O)N(C)c2ccc(N3CCCCC3=O)cc2)cc1 | 209 µM | –
26 | COc1cc2c(cc1OC)CN(C(=O)Cc1ccc(Cl)cc1)[C@H](C(=O)N(C)c1ccc(N3CCCCC3=O)cc1)C2 | 7.8 µM | –
27 | O=C(Nc1ccc(N2CCOCC2=O)cc1)[C@@H]1[C@@H]2CC[C@H](C2)N1C(=O)Cc1ccc(Cl)cc1 | 10 µM | 2PT (Plasma [2]): 2347 µM
28 | COc1ccc(CCC(=O)N2Cc3ccccc3C[C@H]2C(=O)N(C)c2ccc(N3CCOCC3=O)cc2)c(OC)c1 | > 500 µM | –
29 | CC(=O)N1CCN(c2ccc(NC(=O)[C@@H]3Cc4ccccc4CN3C(=O)OCc3ccccc3)cc2)CC1 | > 500 µM | –
30 | O=C(Nc1ccc(N2CCCCC2=O)cc1)[C@@H]1Cc2ccccc2CN1C(=O)c1ccc(C(F)(F)F)cc1 | 13.3 µM | –
31 | O=C(Nc1ccc(N2CCOCC2=O)cc1)[C@H]1Cc2ccccc2CN1C(=O)Cc1ccc(Cl)cc1 | 0.27 µM | IC50 (Prothrombin): > 500 µM; IC50 (Coagulation factor VII): > 1000 µM; IC50 (Coagulation factor IX): > 1000 µM; IC50 (Coagulation factor XI): > 500 µM; IC50 (Coagulation factor XII): > 500 µM; IC50 [3]: > 100 µM; IC50 (Chymotrypsinogen A): 75.3 µM; Ratio IC50 (Homo sapiens [4]): > 1850; Ratio IC50 (Homo sapiens [5]): > 3700; Ratio IC50 (Homo sapiens [6]): > 3700; Ratio IC50 (Homo sapiens [7]): > 1850; Ratio IC50 (Homo sapiens [8]): > 1850; Ratio IC50 [9]: > 370; Ratio IC50 [10]: 279; 2aPTT (Plasma [1]): 20.2 µM; 2PT (Plasma [2]): 17.1 µM
32 | CN(C(=O)[C@@H]1Cc2ccccc2CN1C(=O)CCc1ncc(-c2ccc(Cl)cc2)o1)c1ccc(N2CCCCC2=O)cc1 | 103 µM | –
33 | CCN(C(=O)[C@@H]1Cc2ccccc2CN1C(=O)OCc1ccccc1)c1ccc(N2CCOCC2=O)cc1 | 19 µM | –
34 | O=C(Nc1ccc(N2CCN(C(=O)c3cccs3)CC2)cc1)[C@@H]1Cc2ccccc2CN1C(=O)OCc1ccccc1 | > 500 µM | –
35 | COc1ccc(CC(=O)N2Cc3ccccc3C[C@H]2C(=O)N(C)c2ccc(N3CCCCC3=O)cc2)cc1 | 34 µM | –
36 | CN(C(=O)[C@@H]1Cc2ccccc2CN1S(=O)(=O)Cc1ccc(Cl)cc1)c1ccc(N2CCCCC2=O)cc1 | 151 µM | –
37 | CN(C(=O)[C@@H]1Cc2ccccc2CN1C(=O)Cc1ccc(Cl)cc1)c1ccc(N2CCCCC2=O)cc1 | 1.3 µM | 2aPTT (Plasma [1]): 80 µM; 2PT (Plasma [2]): 71 µM
38 | CN(C(=O)[C@@H]1Cc2ccccc2CN1C(=O)c1ccc(Cl)cc1)c1ccc(N2CCCCC2=O)cc1 | 197 µM | –
39 | COc1ccc(CC(=O)N2Cc3ccccc3C[C@H]2C(=O)N(C)c2ccc(N3CCCCC3=O)cc2)cc1OC | 246 µM | –
40 | CN(C(=O)[C@H]1Cc2ccccc2CN1C(=O)Cc1ccc(Cl)cc1)c1ccc(N2CCCCC2=O)cc1 | 0.9 µM | –
41 | O=C(Nc1ccc(N2CCCCC2=O)cc1)[C@@H]1Cc2ccccc2CN1C(=O)OCc1ccccc1 | 9.9 µM | –
42 | CN(C(=O)[C@@H]1Cc2ccccc2CN1C(=O)Cc1ccc(Cl)cc1)c1ccc(N2CCOCC2=O)cc1 | 1.1 µM | –
43 | CN(C(=O)[C@@H]1Cc2ccccc2CN1C(=O)c1cccs1)c1ccc(N2CCCCC2=O)cc1 | 42 µM | –
44 | CN(C(=O)[C@@H]1CCCN(C(=O)c2ccc(Cl)s2)C1)c1ccc(N2CCCCC2=O)cc1 | 69 µM | –
45 | CN(C(=O)[C@H](Cc1ccccc1)NC(=O)Cc1ccc(Cl)cc1)c1ccc(N2CCCCC2=O)cc1 | 54 µM | –
46 | CN(C(=O)[C@@H]1Cc2ccccc2CN1C(=O)OCc1ccccc1)c1ccc(N2CCOCC2=O)cc1 | 12.8 µM | –
47 | CN(C(=O)[C@@H]1Cc2ccccc2CN1C(=O)OCc1ccccc1)c1ccc(N2CCCCC2=O)cc1 | 16.4 µM | –
48 | CCN(C(=O)[C@@H]1Cc2ccccc2CN1C(=O)Cc1ccc(Cl)cc1)c1ccc(N2CCOCC2=O)cc1 | 1.6 µM | –
